Test results reported in ChEMBL document CHEMBL1165950, “Design and synthesis of new potent anticancer pyrazoles with high FLT3 kinase inhibitory selectivity” (Bioorg Med Chem, 2010).

What was measured:
Assay type in all cases: functional
Details in all cases: read-out: Activity
[1] = test system: SF-268; assay: Cytotoxicity against human SF268 cells assessed as cell growth at 10 uM
How it was run: (§1)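 NCI-60 screen: cells grown in RPMI 1640 with 5% FBS and 2 mM L-glutamine, plated at 5000–40,000 cells/well according to doubling time, and preincubated 24 h at 37 °C, 5% CO2. The single 10 µM dose (DMSO stock) was added, then incubated 48 h. Cells were TCA-fixed and stained with 0.4% SRB, read at 515 nm, and growth % calculated against time-zero and control plates.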

[2] = test system: K562; assay: Cytotoxicity against human K562 cells assessed as cell growth at 10 uM
How it was run: (§2)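 Single-dose NCI-60 screen at 10 µM. Cells were grown in RPMI 1640 with 5% FBS and 2 mM L-glutamine, then treated for 48 h at 37 °C. Protein was measured by SRB staining with absorbance at 515 nm. Percentage growth was recorded, and inhibition percentage was calculated as 100 minus growth percentage.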

[3] = test system: SF-295; assay: Cytotoxicity against human SF295 cells assessed as cell growth at 10 uM; how it was run: as §1
[4] = test system: DU-145; assay: Cytotoxicity against human DU145 cells assessed as cell growth at 10 uM; how it was run: as §2
[5] = test system: LOX IMVI; assay: Cytotoxicity against human LOXIMVI cells assessed as cell growth at 10 uM; how it was run: as §1
[6] = test system: HOP-92; assay: Cytotoxicity against human HOP92 cells assessed as cell growth at 10 uM; how it was run: as §2
[7] = test system: TK-10; assay: Cytotoxicity against human TK10 cells assessed as cell growth at 10 uM; how it was run: as §1
[8] = test system: OVCAR-5; assay: Cytotoxicity against human OVCAR5 cells assessed as cell growth at 10 uM; how it was run: as §1
[9] = test system: UO-31; assay: Cytotoxicity against human UO31 cells assessed as cell growth at 10 uM; how it was run: as §1
[10] = test system: 786-0; assay: Cytotoxicity against human 786-0 cells assessed as cell growth at 10 uM; how it was run: as §2
[11] = test system: HT-29; assay: Cytotoxicity against human HT-29 cells assessed as cell growth at 10 uM; how it was run: as §2
[12] = test system: EKVX; assay: Cytotoxicity against human EKVX cells assessed as cell growth at 10 uM; how it was run: as §2
[13] = test system: ACHN; assay: Cytotoxicity against human ACHN cells assessed as cell growth at 10 uM; how it was run: as §2
[14] = test system: CCRF-CEM; assay: Cytotoxicity against human CCRF-CEM cells assessed as cell growth at 10 uM; how it was run: as §2
[15] = test system: SK-MEL-2; assay: Cytotoxicity against human SK-MEL-2 cells assessed as cell growth at 10 uM; how it was run: as §1
[16] = test system: SNB-19; assay: Cytotoxicity against human SNB19 cells assessed as cell growth at 10 uM; how it was run: as §1
[17] = test system: HCT-15; assay: Cytotoxicity against human HCT15 cells assessed as cell growth at 10 uM; how it was run: as §2
[18] = test system: SK-OV-3; assay: Cytotoxicity against human SKOV3 cells assessed as cell growth at 10 uM; how it was run: as §1
[19] = test system: OVCAR-3; assay: Cytotoxicity against human OVCAR-3 cells assessed as cell growth at 10 uM; how it was run: as §1
[20] = test system: M14; assay: Cytotoxicity against human M14 cells assessed as cell growth at 10 uM; how it was run: as §1
[21] = test system: MDA-MB-468; assay: Cytotoxicity against human MDA-MB-468 cells assessed as cell growth at 10 uM; how it was run: as §1
[22] = test system: A498; assay: Cytotoxicity against human A498 cells assessed as cell growth at 10 uM; how it was run: as §2
[23] = test system: HOP-62; assay: Cytotoxicity against human HOP62 cells assessed as cell growth at 10 uM; how it was run: as §2
[24] = test system: IGROV-1; assay: Cytotoxicity against human IGROV1 cells assessed as cell growth at 10 uM; how it was run: as §2
[25] = test system: RXF 393; assay: Cytotoxicity against human RXF393 cells assessed as cell growth at 10 uM; how it was run: as §1
[26] = test system: Malme-3M; assay: Cytotoxicity against human MALME-3M cells assessed as cell growth at 10 uM; how it was run: as §1
[27] = test system: COLO 205; assay: Cytotoxicity against human COLO205 cells assessed as cell growth at 10 uM; how it was run: as §2
[28] = test system: UACC-257; assay: Cytotoxicity against human UACC257 cells assessed as cell growth at 10 uM; how it was run: as §1
[29] = test system: NCI-H23; assay: Cytotoxicity against human NCI-H23 cells assessed as cell growth at 10 uM; how it was run: as §1
[30] = test system: A549; assay: Cytotoxicity against human A549 cells assessed as cell growth at 10 uM; how it was run: as §2
[31] = test system: HCT-116; assay: Cytotoxicity against human HCT116 cells assessed as cell growth at 10 uM; how it was run: as §2

Compound `COc1cc(C)cc(-c2nn(CC#N)cc2-c2ccnc(-c3ccc(Oc4ccccc4)cc3)c2)c1` has a growth at 10 µM [1] of 96.9%, a growth at 10 µM [2] of 88% and a growth at 10 µM [3] of 95.1%. The growth at 10 µM [4] was 105%, the growth at 10 µM [5] was 98% and the growth at 10 µM [6] was 85.5%. For the same compound, the growth at 10 µM [7] was 88.6%, the growth at 10 µM [8] was 90.2% and the growth at 10 µM [9] was 84.8%. The growth at 10 µM [10] was 95%, the growth at 10 µM [11] was 73.9% and the growth at 10 µM [12] was 98.2%. For the same compound, the growth at 10 µM [13] was 85.4%, the growth at 10 µM [14] was 91.3% and the growth at 10 µM [15] was 85.2%. It also gave a growth at 10 µM [16] of 88.5%, a growth at 10 µM [17] of 71% and a growth at 10 µM [18] of 95.4%. It also gave a growth at 10 µM [19] of 109%, a growth at 10 µM [20] of 102% and a growth at 10 µM [21] of 23.6%. It also gave a growth at 10 µM [22] of 85.3%, a growth at 10 µM [23] of 96.1% and a growth at 10 µM [24] of 94.9%. It also gave a growth at 10 µM [25] of 64.2%, a growth at 10 µM [26] of 112% and a growth at 10 µM [27] of 98.6%. For the same compound, the growth at 10 µM [28] was 91.6%, the growth at 10 µM [29] was 88.3% and the growth at 10 µM [30] was 85.8%. For the same compound, the growth at 10 µM [31] was 81.8%.
